Tests used:
[1] = tested on: PANC-1 human pancreatic carcinoma cells; assay: Cell cycle analysis by flow cytometry; format: cell-based; details: PANC-1, 24 h, doses ≤ 46.5 μM
[2] = tested on: DNA; assay: Ethidium bromide displacement; format: binding
[3] = tested on: Candida albicans 44506; assay: Antimicrobial broth dilution assay, C. albicans; format: cell-based
Procedure, shortened: (§1)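 Broth microdilution in microtiter format at 37 °C against the ATCC strains, with MIC as the read-out. C. albicans was grown in Sabouraud dextrose broth; MRSA and P. aeruginosa were grown in cation-supplemented Mueller-Hinton broth.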

[4] = tested on: methicillin-resistant Staphylococcus aureus 700787; assay: Antimicrobial broth dilution assay, MRSA; format: cell-based; details: methicillin-resistant Staphylococcous aureus
Procedure, shortened: as §1

[5] = tested on: Pseudomonas aeruginosa 27853; assay: Antimicrobial broth dilution assay, P. aeruginosa; format: cell-based
Procedure, shortened: as §1

[6] = Solubility; format: physicochemical; details: three physiologically relevant pH levels
[7] = Plasma protein binding; format: in vitro ADME; details: both test concentrations
[8] = Plasma stability, human; format: in vitro ADME; details: 3 h, both test concentrations
[9] = Plasma stability, mouse; format: in vitro ADME; details: 3 h, both test concentrations

**Q.** For `CC(=O)N(C)CCc1cc(Br)c(OCCCNc2ncn(C)c3ncnc2-3)c(Br)c1` [Aphrocallistin, aphrocallistin], which cell cycle arrest [1] is on record?
**A.** The cell cycle arrest was “induce G1 cell cycle arrest”.

**Q.** What about the cell cycle arrest ([1]; listed as aphrocallistin) of the same compound?
**A.** Its cell cycle arrest is “significant cell cycle arrest at G1”.

**Q.** What about the “displacement of ethidium bromide (direct DNA binding)” value [2] of the same compound?
**A.** The value was “no displacement of ethidium bromide was observed”.

**Q.** And the antimicrobial activity [3]?
**A.** Its antimicrobial activity is “did not show significant inhibition”.

**Q.** And the antimicrobial activity [4]?
**A.** Its antimicrobial activity is “did not show significant inhibition”.

**Q.** What about the antimicrobial activity [5] of the same compound?
**A.** Its antimicrobial activity is “did not show significant inhibition”.

**Q.** What about the solubility [6] of the same compound?
**A.** Its solubility is “high”.

**Q.** And the protein binding [7]?
**A.** Its protein binding is “moderate protein binding”.

**Q.** What about the plasma stability [8] of the same compound?
**A.** Its plasma stability is “excellent stability”.

**Q.** And the plasma stability [9]?
**A.** The plasma stability was “excellent stability”.
